Data on 7 molecules can be found in ChEMBL document CHEMBL1121993, “A specific inhibitor of IgE-antibody formation: n-pentyl beta-D-fructopyranoside” (1982).

What all share (format): functional
The species named for test [1] is Mus musculus. As to the kind of experiment: Evaluated for effect against passive cutaneous anaphylaxis in female BALB/c mice immunized with 10 ug of DNP-As and 2 mg of Al(OH3) after day 10; PCA (log2). In a few lines:
(§1)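 Female BALB/c mice received 10 μg DNP-As and 2 mg Al(OH)3 on day 0, then 100 (mg/kg)/day po in 2% NaHCO3 for 5 days after immunization. Sera were taken on days 10, 21 and 30 and pooled from five mice. PCA was done in normal male Wistar rats: serum id in duplicate, then 1 mg DNP-As with 5 mg Evans blue iv; titer is the greatest dilution with a reaction >5 mm.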

Test [2] is filed under the species Rattus norvegicus. Nature of the test: Evaluated for effect against passive cutaneous anaphylaxis in rats immunized with DNP-As and B. pertussis; PCA (log2). In a few lines: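 Rats were immunized with 1 mg DNP-As and 10^10 B. pertussis on day 0 and boosted with 0.5 mg DNP-As on day 5. Drug was given at 100 (mg/kg)/day ip for 5 days from day 0, and serum was taken on day 8. PCA was read in male Wistar rats after id serum, with iv DNP-As and Evans blue. Titer is the greatest dilution with a spot >5 mm; means ± SE of eight rats.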

For test [3], the species on record is Mus musculus. As to the kind of experiment: Evaluated for effect against passive cutaneous anaphylaxis in female BALB/c mice immunized with 10 ug of DNP-As and 2 mg of Al(OH3) after day 21; PCA (log2). In a few lines: as §1
For test [4], the species on record is Mus musculus. As to the kind of experiment: Evaluated for effect against passive hemagglutinination in female BALB/c mice immunized with 10 ug of DNP-As and 2 mg of Al(OH3) after day 30; PHA(log2). In a few lines:
(§2)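 Female BALB/c mice were given 10 μg DNP-As and 2 mg Al(OH)3 on day 0, then 100 (mg/kg)/day po in 2% NaHCO3 for 5 days after immunization. Pooled sera from five mice (days 10, 21, 30) were serially diluted and mixed with sheep red cells coupled to DNP-As via glutaraldehyde, then held 2 h at 37 °C. Titer is the greatest dilution with complete agglutination, expressed as n of 2^n.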

The species entered for test [5] is Mus musculus. Nature of the test: Evaluated for effect against passive hemagglutinination in female BALB/c mice immunized with 10 ug of DNP-As and 2 mg of Al(OH3) after day 10; PHA(log2). In a few lines: as §2
Test [6] is filed under the species Mus musculus. Nature of the test: Evaluated for effect against passive cutaneous anaphylaxis in female BALB/c mice immunized with 10 ug of DNP-As and 2 mg of Al(OH3) after day 30; PCA (log2). In a few lines: as §1
For test [7], the species on record is Rattus norvegicus. Nature of the test: Evaluated for effect against passive hemagglutinination in rats immunized with DNP-As and B. pertussis; PHA(log2). In a few lines:
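Rats were immunized day 0 with 1 mg DNP-As plus 10¹⁰ killed B. pertussis, boosted day 5 with 0.5 mg DNP-As alone, and titers read on day 8. Dosing was 100 (mg/kg)/day ip for 5 days from day 0. Serum dilutions were incubated with DNP-As-coupled sheep erythrocytes for 2 h at 37 °C; complete agglutination endpoint as 2^n; means ± SE, eight rats.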

The species named for test [8] is Mus musculus. As to the kind of experiment: Evaluated for effect against passive hemagglutinination in female BALB/c mice immunized with 10 ug of DNP-As and 2 mg of Al(OH3) after day 21; PHA(log2). In a few lines:
as §2

For test [9], the species on record is Rattus norvegicus. As to the kind of experiment: Evaluated for effect against passive cutaneous anaphylaxis in female wistar rats; PCA (log2). In a few lines: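 Female Wistar rats (190–210 g) were immunized with 1 mg DNP-As plus 10^10 killed B. pertussis on day 0 and boosted with 0.5 mg DNP-As on day 5; serum was taken on day 8. Drug was given at 100 (mg/kg)/day po in 2% NaHCO3 for 5 days from day 0. Serum was then tested by PCA in normal male rats (Evans blue readout, >5 mm cutoff). Values are means ± SE, n=8.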

Test [10] is filed under the species Rattus norvegicus. Nature of the test: Evaluated for effect against passive hemagglutinination in female wistar rats; PHA(log2). In a few lines:
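Female Wistar rats were immunized with 1 mg DNP-As plus 10¹⁰ killed B. pertussis on day 0, boosted on day 5 with 0.5 mg DNP-As, and sera taken on day 8. Compound in 2% NaHCO₃ was given at 100 (mg/kg)/day po for 5 days from day 0. Hemagglutination used DNP-As-coupled sheep RBC, 2 h at 37 °C; titer is the highest complete-agglutination dilution (log2); mean ± SE, eight rats.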

The species named for test [11] is Mus musculus. As to the kind of experiment: Evaluated for effect against passive hemagglutinination (PHA) in female BALB/c mice immunized with 10 ug of DNP-As and 2 mg of Al(OH3) after day 10; PHA(log2). In a few lines:
as §2

The species named for test [12] is Mus musculus. Nature of the test: Evaluated for effect against passive cutaneous anaphylaxis (PCA) in female BALB/c mice immunized with 10 ug of DNP-As and 2 mg of Al(OH3) after day 30; PCA (log2). In a few lines:
as §1

Test [13] is filed under the species Mus musculus. Nature of the test: Evaluated for effect against passive cutaneous anaphylaxis (PCA) in female BALB/c mice immunized with 10 ug of DNP-As and 2 mg of Al(OH3) after day 21; PCA (log2). In a few lines:
as §1

The species named for test [14] is Mus musculus. Nature of the test: Evaluated for effect against passive cutaneous anaphylaxis (PCA) in female BALB/c mice immunized with 10 ug of DNP-As and 2 mg of Al(OH3) after day 10; PCA (log2). In a few lines:
as §1

The species named for test [15] is Mus musculus. As to the kind of experiment: Evaluated for effect against passive hemagglutinination (PHA) in female BALB/c mice immunized with 10 ug of DNP-As and 2 mg of Al(OH3) after day 21; PHA(log2). In a few lines: as §2
For test [16], the species on record is Mus musculus. Nature of the test: Evaluated for effect against passive hemagglutinination (PHA) in female BALB/c mice immunized with 10 ug of DNP-As and 2 mg of Al(OH3) after day 30; PHA(log2). In a few lines: as §2

Some results are limits rather than exact numbers.

In the case of `OC[C@@]1(OCc2ccccc2)OC[C@@H](O)[C@H](O)[C@@H]1O`, the PCA in the test listed under Mus musculus [1] is 8.6; in the test listed under Rattus norvegicus [2] it was 7; in the test listed under Mus musculus [3], 9; in the test listed under Mus musculus [6] it was 8.4. Besides, the PHA in the test listed under Mus musculus [4] amounted to 6; in the test filed under Mus musculus [5], 6; in the test filed under Rattus norvegicus [7] it was 9; in the test filed under Mus musculus [8] it was 5.

For `CCO[C@]1(CO)OC[C@@H](O)[C@H](O)[C@@H]1O`, the PCA in the test listed under Rattus norvegicus [9] was found to be 6.7; in the test filed under Rattus norvegicus [2] it was 7.1; in the test listed under Mus musculus [12] it was 7.8; in the test filed under Mus musculus [13], 8.3; in the test filed under Mus musculus [14] it was 7.9. The PHA in the test filed under Rattus norvegicus [10] is 8.5; in the test filed under Mus musculus [11] it was 5; in the test filed under Mus musculus [15], 5; in the test listed under Mus musculus [16], 6; in the test listed under Rattus norvegicus [7], 7.9.

On to `CCO[C@@]1(CO)O[C@H](CO)[C@@H](O)[C@@H]1O`, for which, in the test listed under Rattus norvegicus [2], the PCA is given as 6.5.

`CCCCO[C@@]1(CO)O[C@H](CO)[C@@H](O)[C@@H]1O`: in the test listed under Rattus norvegicus [2], the PCA stood at 6.7.

`CCCO[C@@]1(CO)O[C@H](CO)[C@@H](O)[C@@H]1O`: in the test listed under Rattus norvegicus [2], the PCA amounted to 7.3.

Turning to `CCO[C@]1(CO)O[C@H](CO)[C@@H](O)[C@@H]1O`, the PCA in the test listed under Rattus norvegicus [2] was 6.1.

The molecule `O=P1(N(CCCl)CCCl)NCCCO1` (centres undefined) [CYCLOPHOSPHAMIDE ANHYDROUS] showed a PCA in the test filed under Rattus norvegicus [2] below 2. This molecule also came in with a PHA in the test filed under Rattus norvegicus [7] of 1.3.
